Experiments:
Type in all cases: functional
Parameters in all cases: scale not given: the % may be the effect or the level left
BV-2 [1] = experiment: Inhibition of LPS-induced NO production in mouse BV2 microglia cells assessed as nitrite levels at 100 uM relative to untreated control
Outline: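 BV-2 microglia seeded 2 × 10^5 cells/well in 24-well plates. After 24 h, fresh medium with LPS ([…]) and compound in DMSO added at the same time. After 24 h, nitrite in the medium measured by Griess reaction (sulfanilamide, naphthylethylenediamine, H3PO4) with absorbance at 540 nm. Given as % of LPS-activated cells.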

BV-2 [2] = experiment: Inhibition of LPS-induced tetrahydrobiopterin production in mouse BV2 microglia cells assessed as tetrahydrobiopterin levels at 100 uM relative to untreated control
Outline: (§1)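 BV-2 cells in 24-well plates (2 × 10^5/well) stimulated with LPS ([…]) in fresh medium together with compound in DMSO for 24 h. Medium was treated with phosphoric acid and acidic iodine (I2/KI in trichloroacetic acid) for 1 h in the dark. Oxidation stopped with ascorbic acid, then centrifuged and diluted. BH4 given as % of LPS-activated cells.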

BV-2 [3] = experiment: Inhibition of LPS-induced tetrahydrobiopterin production in mouse BV2 microglia cells assessed as tetrahydrobiopterin levels at 50 uM relative to untreated control; outline: as §1
BV-2 [4] = experiment: Inhibition of LPS-induced tetrahydrobiopterin production in mouse BV2 microglia cells assessed as tetrahydrobiopterin levels at 10 uM relative to untreated control; outline: as §1
BV-2 [5] = experiment: Inhibition of LPS-induced tetrahydrobiopterin production in mouse BV2 microglia cells assessed as tetrahydrobiopterin levels at 60 uM relative to untreated control; outline: as §1
BV-2 [6] = experiment: Inhibition of LPS-induced tetrahydrobiopterin production in mouse BV2 microglia cells assessed as tetrahydrobiopterin levels at 30 uM relative to untreated control; outline: as §1

| SMILES | Activity (BV-2 [1]) [%] | also measured |
| --- | --- | --- |
| CCC1c2cc(O)c(OC)cc2CCN1C(C)=O (stereo not given) | 50 | – |
| COc1cc2c(cc1O)CN(C(C)=O)CC2 | 46 | Activity (BV-2 [2]): 55%; Activity (BV-2 [3]): 79% |
| COc1cc2c(cc1O)C(c1ccccc1)N(C(C)=O)CC2 (stereo not given) | 51 | – |
| CCC(=O)N1CCc2cc(OC)c(O)cc2C1 | 36 | Activity (BV-2 [4]): 86%; Activity (BV-2 [5]): 72%; Activity (BV-2 [2]): 51% |
| COc1cc2c(cc1O)C(C1CC1)N(C(C)=O)CC2 (stereo not given) | 60 | – |
| COc1cc2c(cc1O)C(C)N(C(C)=O)CC2 (stereo not given) | 40 | Activity (BV-2 [4]): 99%; Activity (BV-2 [6]): 59%; Activity (BV-2 [5]): 59%; Activity (BV-2 [2]): 52% |
| COc1cc2c(cc1O)C(C(C)C)N(C(C)=O)CC2 (stereo not given) | 39 | – |
| CCCC1c2cc(O)c(OC)cc2CCN1C(C)=O (stereo not given) | 84 | – |
| COc1cc2c(cc1O)CN(C(=O)C1CCCCC1)CC2 | 64 | Activity (BV-2 [6]): 95%; Activity (BV-2 [5]): 71%; Activity (BV-2 [2]): 63% |
| CCCCN1CCc2cc(OC)c(O)cc2C1 | 111 | – |
| COc1cc2c(cc1O)C(C1CCC1)N(C(C)=O)CC2 (stereo not given) | 69 | – |
| COc1cc2c(cc1O)C(Cc1ccccc1)N(C(C)=O)CC2 (stereo not given) | 96 | – |
| COc1cc2c(cc1O)CN(C(=O)C(C)C)CC2 | 82 | – |
| COc1cc2c(cc1O)CN(CC1CCCCC1)CC2 | 63 | – |
| COc1cc2c(cc1O)C(CC(C)C)N(C(C)=O)CC2 (stereo not given) | 113 | – |
| CCCC(=O)N1CCc2cc(OC)c(O)cc2C1 | 74 | – |
| COc1cc2c(cc1O)CN(C(=O)CC(C)C)CC2 | 90 | – |
| CCCN1CCc2cc(OC)c(O)cc2C1 | 82 | – |

Source: ChEMBL document CHEMBL1156698, “Syntheses of tetrahydroisoquinoline derivatives that inhibit NO production in activated BV-2 microglial cells” (Eur J Med Chem, 2008)
